Measurements taken from ChEMBL document CHEMBL1124860, “Purine derivatives as competitive inhibitors of human erythrocyte membrane phosphatidylinositol 4-kinase” (J Med Chem, 1990).

What was measured:
[1] = target: T1, Phosphatidylinositol 4-kinase, PI4K (Homo sapiens, UniProt Q9BTU6+Q8TCG2+Q9UBF8+P42356); type: protein assay
[2] = target: T1, Phosphatidylinositol 4-kinase, PI4K; test: Binding affinity (Ki) against human phosphatidylinositol 4-kinase; type: protein assay
Method in brief: (§1)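 Human erythrocyte plasma membranes (0.36 mg protein) were incubated with PI (0.12 mM, [2-3H]PI tracer), ATP at 100 µM, ouabain, vanadate, DTT, 0.6% Triton X-100, MgCl2, EGTA, KCl/NaCl and HEPES pH 7.4 for 10 min at 30 °C. Lipids were extracted and deacylated, and the aqueous phase collected. Compounds were screened at 500 µM, then IC50 fitted from single dose-response curves. Ki = IC50/(1+[S]/Km), with ATP Km 221.5 µM.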

[3] = Vmax value was determined; type: ADME
[4] = tested on: c1ccc(CNc2ncnc3[nH]cnc23)cc1; test: (§2) Inhibition of Phosphatidylinositol 4-kinase at the ATP binding site; type: protein assay; details: Homo sapiens
Method in brief: as §1

[5] = tested on: Nc1[nH]cnc2ncnc1-2; test: as §2; type: protein assay; details: Homo sapiens
Method in brief: as §1

[6] = tested on: CCn1cnc2c(N)ncnc21; test: as §2; type: protein assay; details: Homo sapiens
Method in brief: as §1

[7] = tested on: Nc1ncnc2c1ncn2C1CCCO1; test: as §2; type: protein assay; details: Homo sapiens
Method in brief: as §1

[8] = tested on: Nc1ncnc2c1ncn2[C@@H]1O[C@H](CO)[C@@H](O)[C@H]1O; test: as §2; type: protein assay; details: Homo sapiens
Method in brief: as §1

Row | Compound | IC50 [1] | Ki [2] | other results
1 | CC(C)(C)Cn1cnc2c(N)ncnc21 | 12.8 µM | 9 µM | –
2 | Nc1ncnc2c1ncn2C1CCCCCC1 | 7.2 µM | 5 µM | –
3 | CCn1cnc2c(N)ncnc21 | 32.4 µM | 25.5 µM | Vmax [3]: 20800 c.p.m.
4 | COc1cccc(-n2cnc3c(N)ncnc32)c1 | 22.9 µM | 15.8 µM | –
5 | Nc1ncnc2[nH]c(-c3ccccc3)nc12 | 48.8 µM | 33.6 µM | –
6 | Phosphatidylinositol 4-kinase, PI4K (Homo sapiens) (from UniProt Q9BTU6+Q8TCG2+Q9UBF8+P42356) | – | – | Km [4]: 239 µM; Km [5]: 297 µM; Km [6]: 257 µM; Km [7]: 262 µM; Km [8]: 179 µM
7 | Nc1ncnc2cc3ccccc3cc12 | 33 µM | 22.7 µM | –
8 | Nc1ncnc2c1ncn2-c1ccc(Cl)cc1 | 41.1 µM | 28.2 µM | –
9 | Nc1nc(N)c2[nH]c(-c3ccccc3)nc2n1 | 199.5 µM | 137.7 µM | –
10 | Nc1ncnc2c1ncn2-c1cccc2ccccc12 | 78.8 µM | 54.4 µM | –
11 | Cl.Nc1ncnc2nc[nH]c12 | 182.6 µM | 85.8 µM | Vmax [3]: 22800 c.p.m.
12 | Nc1ncnc2c1ncn2C1CCCCC1 | 6 µM | 3.7 µM | –
13 | c1ccc(CNc2ncnc3nc[nH]c23)cc1 [6-BENZYLAMINOPURINE] | 240.4 µM | 199 µM | Vmax [3]: 25800 c.p.m.
14 | CCCCCc1nc2[nH]cnc(N)c-2n1 | 68.9 µM | 47.5 µM | –
15 | Nc1ncnc2scnc12 | 116.9 µM | 80.6 µM | –
16 | Nc1ncnc2c1ncn2[C@@H]1O[C@H](COP(=O)(O)OP(=O)(O)O)[C@@H](O)[C@H]1O [ADENOSINE DIPHOSPHATE] | 145.3 µM | 100.1 µM | –
17 | Nc1ncnc2c1nc1n2CCCC1 | 52.4 µM | 35.8 µM | –
18 | Cn1cnc2c(N)ncnc21 | 161 µM | 110.9 µM | –
19 | Nc1ncnc2c1cnn2-c1ccccc1 | 16.1 µM | 11 µM | –
20 | Nc1ncnc2c1ncn2[C@@H]1O[C@H](CO)[C@@H](O)[C@H]1O [ADENOSINE] | 30.3 µM | 19.2 µM | Vmax [3]: 31400 c.p.m.
21 | Nc1ncnc2c1ncn2-c1ccccc1 | 15.4 µM | 10.3 µM | –
22 | Nc1ncnc2c1ncn2C1CCCO1 (stereo not drawn) | 28.2 µM | 21.2 µM | Vmax [3]: 25800 c.p.m.
23 | Nc1[nH]cnc2nc(-c3ccccn3)nc1-2 | 75.6 µM | 52.3 µM | –
24 | Cc1nc2[nH]cnc(N)c-2n1 | 195.4 µM | 134.3 µM | –
25 | CC1(C)O[C@@H]2[C@H](O1)[C@@H](CO)O[C@H]2n1cnc2c(N)ncnc21 | 12.1 µM | 8.4 µM | –
26 | Cn1c(-c2ccccc2)nc2c(N)ncnc21 | 34.9 µM | 24.1 µM | –
27 | CC1(n2cnc3c(N)ncnc32)CCCCC1 | 7.2 µM | 5 µM | –

Row | Compound | IC50 [1] | Ki [2] | other results
28 | Nc1ncnc2c1ncn2C1O[C@H](CI)[C@@H](O)[C@H]1O (stereo partly drawn) | 23.1 µM | 15.9 µM | –
29 | Nc1ncnc2c1ncn2-c1ccccc1F | 11.9 µM | 8.3 µM | –
30 | Cl.Nc1ncnc2nc(Br)[nH]c12 | 215.3 µM | 148.4 µM | –
31 | CC(C)(C)c1ccc(-n2cnc3c(N)ncnc32)cc1 | 46.1 µM | 31.7 µM | –
32 | Cn1ncc2c(N)ncnc21 | 82.5 µM | 56.8 µM | –
33 | COc1ccc(-n2cnc3c(N)ncnc32)cc1 | 21.9 µM | 15.2 µM | –
34 | Nc1nc2ncnc-2c[nH]1 [2-AMINOPURINE] | 341.6 µM | 235.4 µM | –
35 | CC(C)(C)n1cnc2c(N)ncnc21 | 10.2 µM | 6.9 µM | –
36 | CCC(CC)(CC)n1cnc2c(N)ncnc21 | 134.1 µM | 93.7 µM | –
37 | Nc1[nH]cnc2nc(-c3cccc4ccccc34)nc1-2 | 129.8 µM | 89.5 µM | –
38 | Nc1ncnc2c1nc(-c1ccccc1)n2-c1ccccc1 | 16.4 µM | 11 µM | –
39 | Nc1ncnc2c1ncn2C1CCCC1 | 8.7 µM | 6 µM | –
40 | Nc1ncnc2c1ncn2-c1cccnc1 | 46.2 µM | 31.8 µM | –
41 | Nc1ncnc2c1ncn2Cc1ccccc1 [9-BENZYL-9H-ADENINE] | 84.4 µM | 57.9 µM | –
42 | Nc1ncnc2c1ncn2C12CC3CC(CC(C3)C1)C2 | 6 µM | 4.1 µM | –
43 | CCCCCc1nc2c(N)ncnc2n1CCCCC | 126.5 µM | – | –
44 | CN(C)c1ncnc2nc[nH]c12 [DIMETHYLADENINE] | 218 µM | 150.2 µM | –
45 | Nc1ncnc2[nH]ncc12 | 144.9 µM | 99.9 µM | –
46 | Cc1nc2c(N)ncnc2n1-c1ccccc1 | 16.4 µM | 11 µM | –
47 | CC(C)n1cnc2c(N)ncnc21 | 14.9 µM | 10.3 µM | –
48 | Cc1ccccc1-n1cnc2c(N)ncnc21 | 23.6 µM | 16.5 µM | –
49 | Nc1ncnc2c1ncn2-c1cccc(F)c1 | 25.6 µM | 17.9 µM | –
50 | Cl.Nc1[nH]cnc2nc(NCc3ccccc3)nc1-2 | 133 µM | 91.7 µM | –
51 | CCCCCc1nc2c(N)ncnc2n1-c1ccccc1 | 51.9 µM | 35.8 µM | –
52 | Nc1nc(N)c2nc[nH]c2n1.O=S(=O)(O)O | 146.8 µM | 101.2 µM | –
53 | Nc1ncnc2ccccc12 [4-AMINOQUINAZOLINE] | 91.7 µM | 63.4 µM | –
